DDE Tn7 FP inh: disrupts Tn7 cyclic peptide binding to fibrin D-Dimer-E complex; P02675; FP displacement of FITC-Tn7 peptide from fibrin DD(E); 0% = median of compound wells per plate; inhibition, % at 8.3 µM; hit rate 0.13% among 370,000;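 active = inhibition above the mean of compounds falling within the control limits plus 3 SD of them, cut at about 14% in these data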;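 note: 0% = plate median of compound wells and 100% = 10 µM Aha-Tn7 peptide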
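Assay system: Fibrin-DD(E) protein isolated from polymerized human fibrin clots; read-out basis: percent inhibition; medium: Tris/NaCl/CaCl2 buffer, pH 7.8; signal: FP measurement; incubation: 10 min plus 3 h, room temperature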
Tn6 DDE FP: DD(E)-Tn6 binding inhibition, primary FP screen; Fibrin DD(E) TRITC-Tn6 fluorescence polarization displacement; inhibition, % at 8.3 µM; hit rate 0.21% among 370,000; AID 720509;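 active = inhibition above a per-campaign cutoff: mean of compounds within control limits plus 3 SD, cut at about 15% in these data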;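 note: 0% = median of all compound wells on the plate and 100% = blocking peptide control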
ABHD4 inh: inhibits mouse alpha/beta hydrolase domain 4; Q8VD66; purified mABHD4, FP-Rh probe fluorescence polarization; inhibition, % at 8.92 µM; hit rate 0.54% among 370,000; AID 720543;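 active = inhibition exceeding the mean over every tested compound plus 3 SD, cut at about 30% in these data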;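 note: 0% = plate median of compound wells and 100% = S159A mutant with DMSO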
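Assay system: mABHD4 protein; medium: HEPES pH 7.0, NaCl, Pluronic buffer; dosing: 8.92 µM, single dose; schedule: 45 min + 60 min at 25 °C; signal: FP readout, ex 525 nm / em 598 nm; read-out: normalized percent inhibition of probe labeling; repeats: single replicate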
SIAE inh: human SIAE inhibition, primary screen; Q9HAT2; SIAE FP-Rh probe binding, fluorescence polarization; inhibition, % at 9.66 µM; hit rate 0.69% among 370,000;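 active = inhibition above a cutoff: mean of compounds within the control limits plus 3 SD of those, cut at about 17% in these data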;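 note: 0% = plate median of compound wells and 100% = probe without SIAE protein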
Target sequence (Q9HAT2 whole entry, looked up): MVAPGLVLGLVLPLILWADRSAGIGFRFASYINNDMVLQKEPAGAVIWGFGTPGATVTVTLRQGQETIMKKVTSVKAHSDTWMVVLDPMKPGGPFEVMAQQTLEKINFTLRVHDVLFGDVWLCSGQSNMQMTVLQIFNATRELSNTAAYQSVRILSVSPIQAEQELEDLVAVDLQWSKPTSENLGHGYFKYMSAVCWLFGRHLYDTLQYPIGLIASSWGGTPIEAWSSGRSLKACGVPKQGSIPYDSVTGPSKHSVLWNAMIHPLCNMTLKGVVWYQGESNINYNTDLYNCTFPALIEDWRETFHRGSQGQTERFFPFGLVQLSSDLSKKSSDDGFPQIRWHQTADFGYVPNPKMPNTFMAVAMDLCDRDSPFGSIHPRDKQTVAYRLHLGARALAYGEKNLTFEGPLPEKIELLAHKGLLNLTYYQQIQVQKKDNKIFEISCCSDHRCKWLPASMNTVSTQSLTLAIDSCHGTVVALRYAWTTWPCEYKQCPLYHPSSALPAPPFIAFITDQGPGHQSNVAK
TCR CD3 inh: blocks the human TCR-CD3 interaction. inhibition, % at 9.4 µM. TAMRA-labeled TCR probe fluorescence, biochemical. hit rate 0.37% among 360,000; in the data active = inhibition above about 19%;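 note: recombinant mutant TCR 2C K166C tagged with TAMRA read by polarization; 0% = receptor in buffer alone and 100% = receptor with positive control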
HTRA1 inhibitor: blocks human HTRA1 serine peptidase; Q92743; AID 504803; inhibition, % at 5.96 µM; hit rate 0.5% among 340,000; recombinant HTRA1, FP-rhodamine activity-based probe, fluorescence polarization; in the data active = inhibition above about 36%;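 note: 0% = enzyme with DMSO and 100% = wells lacking enzyme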
Tn6 DDE ctr: counter-screen for inhibitors of Tn6 peptide binding to fibrin DD(E); hit rate 2% among 680; shares compounds with Tn6 DDE FP; TRITC-Tn6 fluorescence polarization displacement; 0% = median of compound wells, not DMSO; inhibition, % at 8.3 µM;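 active = inhibition above the mean of test compounds lying between the control limits plus 3 SD of those, cut at about 14% in these data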;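 note: 0% = median of compound wells and 100% = wells with Aha-Tn7 blocking peptide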
Tn6 DDE conf: DD(E)-Tn6 binding inhibition, FP confirmation. shares compounds with Tn6 DDE FP. FP displacement of TRITC-Tn6 peptide from DD(E); 0% = per-plate median of test wells. inhibition, % at 8.3 µM. hit rate 10% among 680;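 active = inhibition above the mean of compounds lying within the control limits plus 3 SD, cut at about 16% in these data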;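 note: 100% = high control wells holding a competing inhibitor peptide at 10 µM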
The depositor's hits bear a star. The list is not random: actives were taken first. Their share in the collection is about 1.8%.

How did COCC(=O)N(C)[C@H]1C[C@H]2c3[nH]c4c(-c5ccccc5)cccc4c3CCN2C(=O)[C@H]1[C@H](C)O do in these assays?
DDE Tn7 FP inh: 7; Tn6 DDE FP: -2; ABHD4 inh: -2; SIAE inh: 3; TCR CD3 inh: 8

What do the screens show for `CCc1cc(C(=O)Cc2cnn(-c3ccccc3)c2)c(O)cc1O`?
DDE Tn7 FP inh: 1; Tn6 DDE FP: 7; ABHD4 inh: -20; SIAE inh: -1; TCR CD3 inh: 4; HTRA1 inhibitor: -24

What do the screens show for `O=C(O)c1ccc(C=NN=Cc2ccco2)cc1`?
DDE Tn7 FP inh: 4; Tn6 DDE FP: -1; ABHD4 inh: -9; SIAE inh: 6; TCR CD3 inh: -4; HTRA1 inhibitor: 2

How did COc1ccc2c(c1OC)c(=O)n1c3ccc(OC(C)C(=O)NCCN4CCOCC4)cc3c3ccnc2c31 (stereo not drawn) do in these assays?
DDE Tn7 FP inh: 2; Tn6 DDE FP: 27*; ABHD4 inh: 5; SIAE inh: -13; TCR CD3 inh: 4; HTRA1 inhibitor: 3; Tn6 DDE ctr: -5; Tn6 DDE conf: -5

What do the screens show for `CCC[C@@H](CN1CCC[C@H]1CN1C(N)=NC[C@@H]1Cc1ccccc1)N1C[C@@H]([C@H](C)CC)N(CCc2ccc(Cl)c(Cl)c2)C1=N`?
HTRA1 inhibitor: 4

How did COc1cccc(OCC(O)CN2CCN(c3ccccc3)CC2)c1 (stereo not drawn) do in these assays?
DDE Tn7 FP inh: -2; Tn6 DDE FP: -9; ABHD4 inh: 2; SIAE inh: 7; TCR CD3 inh: -2; HTRA1 inhibitor: 8

How did Cc1cc(C)n2c(Nc3c(C)cccc3C)c(-c3ccccn3)nc2n1 do in these assays?
DDE Tn7 FP inh: 6; Tn6 DDE FP: 16*; ABHD4 inh: 16; SIAE inh: 7; TCR CD3 inh: -1; Tn6 DDE ctr: 4; Tn6 DDE conf: 2

How did COc1ccccc1CCC(=O)Nc1ncc(C)s1 do in these assays?
DDE Tn7 FP inh: 3; Tn6 DDE FP: 15*; ABHD4 inh: 4; SIAE inh: -3; TCR CD3 inh: 10; HTRA1 inhibitor: -6; Tn6 DDE ctr: -1; Tn6 DDE conf: -5

How did COc1ccccc1C(=O)NC(=O)COC(=O)c1ccc(NC(=O)CC#N)cc1 do in these assays?
DDE Tn7 FP inh: 2; Tn6 DDE FP: 18*; ABHD4 inh: 0; SIAE inh: -15; TCR CD3 inh: 0; HTRA1 inhibitor: 0; Tn6 DDE ctr: 3; Tn6 DDE conf: -1

How did CC1CCc2c(sc(NC(=O)Cn3nc(C(F)(F)F)c4c3CCCCC4)c2C#N)C1 (stereo not drawn) do in these assays?
DDE Tn7 FP inh: 2; Tn6 DDE FP: 17*; ABHD4 inh: -5; SIAE inh: 4; TCR CD3 inh: 3; HTRA1 inhibitor: -6; Tn6 DDE ctr: 9; Tn6 DDE conf: 7

Results for COC(=O)CCCC1=CC2=CC(=O)C(C)(OC(=O)C3CCCC3)C(=O)C2=CO1 (stereo not drawn) ?
HTRA1 inhibitor: 20

Results for CN(C)c1ccc(/C=C/C=C2/SC(=S)N(c3ccccc3)C2=O)cc1 ?
DDE Tn7 FP inh: -2; Tn6 DDE FP: 31*; ABHD4 inh: -113; SIAE inh: -58; TCR CD3 inh: -79; HTRA1 inhibitor: -43; Tn6 DDE ctr: 7; Tn6 DDE conf: 59*

Results for COc1ccc(C(=O)CSc2nc(C(C)(C)C)nc3ccccc23)cc1 ?
DDE Tn7 FP inh: -2; Tn6 DDE FP: 2; ABHD4 inh: -9; SIAE inh: -8; TCR CD3 inh: 6; HTRA1 inhibitor: -15

How did CC(=O)Nc1ccc(/C=C/c2ccc3cccc([N+](=O)[O-])c3n2)cc1 do in these assays?
DDE Tn7 FP inh: 8; Tn6 DDE FP: 18*; ABHD4 inh: -9; SIAE inh: -12; TCR CD3 inh: -1; HTRA1 inhibitor: -16; Tn6 DDE ctr: 6; Tn6 DDE conf: 7

What do the screens show for `CC(COc1ccccc1C#N)CN1CCC(C(O)(c2ccccc2)c2ccccc2)CC1` (stereo not drawn)?
DDE Tn7 FP inh: 8; Tn6 DDE FP: 16*; ABHD4 inh: 8; SIAE inh: -2; Tn6 DDE ctr: 1; Tn6 DDE conf: 2

What do the screens show for `Cc1ccc(C)c(-n2nnnc2SCC(=O)NNC(=O)c2ccco2)c1`?
DDE Tn7 FP inh: 5; Tn6 DDE FP: 20*; ABHD4 inh: 5; SIAE inh: -4; TCR CD3 inh: 7; HTRA1 inhibitor: 2; Tn6 DDE ctr: -3; Tn6 DDE conf: -5

What do the screens show for `O=C(c1cc2ccccc2o1)N1CCCC1`?
DDE Tn7 FP inh: 2; Tn6 DDE FP: 17*; ABHD4 inh: 1; SIAE inh: -1; TCR CD3 inh: 7; HTRA1 inhibitor: -6; Tn6 DDE ctr: 2; Tn6 DDE conf: 4

How did COC(=O)CCC(=O)OC1(C)C(=O)C=C2C=C(C3CC3)N(C3CCCC3)C=C2C1=O (stereo not drawn) do in these assays?
DDE Tn7 FP inh: -7; Tn6 DDE FP: 20*; ABHD4 inh: 8; SIAE inh: 2; TCR CD3 inh: 6; HTRA1 inhibitor: 8; Tn6 DDE ctr: -6; Tn6 DDE conf: -9

How did CN(CC(=O)Nc1ccccc1Cl)C(=O)COC(=O)/C=C/c1cccc(C(F)(F)F)c1 do in these assays?
DDE Tn7 FP inh: 8; Tn6 DDE FP: -3; ABHD4 inh: -3; SIAE inh: -6; TCR CD3 inh: 1; HTRA1 inhibitor: -6

What do the screens show for `O=C1C2CCCN2C(=S)N1c1cc(Cl)ccc1Cl` (stereo not drawn)?
DDE Tn7 FP inh: 3; Tn6 DDE FP: 9; ABHD4 inh: 1; SIAE inh: -4; TCR CD3 inh: 11; HTRA1 inhibitor: -3

What do the screens show for `COC(=O)C[C@H]1CC[C@@H]2[C@@H](COc3ccc(NC(=O)C4CCCCC4)cc3C(=O)N2C)O1`?
DDE Tn7 FP inh: -2; Tn6 DDE FP: -8; ABHD4 inh: 7; SIAE inh: -1

How did CCN(CC)c1ccc(/C=C/c2cc(-c3ccccc3)c3ccccc3n2)cc1 do in these assays?
DDE Tn7 FP inh: 0; Tn6 DDE FP: 17*; ABHD4 inh: -110; SIAE inh: -2; TCR CD3 inh: -4; HTRA1 inhibitor: 25; Tn6 DDE ctr: -11; Tn6 DDE conf: -8

Source: PubChem BioAssay (The Scripps Research Institute Molecular Screening Center)
